From ChEMBL document CHEMBL1129452, “Phenethylthiazolylthiourea (PETT) compounds as a new class of HIV-1 reverse transcriptase inhibitors. 2. Synthesis and further structure-activity relationship studies of PETT analogs” (J Med Chem, 1996)

How the values were obtained:
MT4 [1] = assay: Inhibition of mutant type (Ile100) HIV-1 (IIIB) replication in MT-4 cells; assay type: functional; settings: Homo sapiens, read-out: ED50 (the source's name)
Procedure, shortened: (§1)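 MT-4 cells (human T cell line) in RPMI 1640 with 10% fetal calf serum, penicillin and streptomycin, seeded at 2 × 10⁴ cells/well. Infected with 10-20 TCID₅₀ of mutant HIV-1 IIIB per well, with the compound added at different concentrations. Incubated at 37 °C in CO₂. Cell viability read by XTT dye at day 5 or 6. Activity taken as the reduction in viral cytopathic effect, given as ED₅₀. Mutants were raised by passage in stepwise increasing concentrations of non-nucleoside RT inhibitors.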

MT4 [2] = assay: Tested for the inhibition of wild type HIV-1 (IIIB) replication in MT-4 cells; assay type: functional; settings: Homo sapiens, read-out: ED50 (the source's name)
Procedure, shortened: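 MT-4 human T cells in RPMI 1640 with 10% fetal calf serum, penicillin and streptomycin, seeded at 2 × 10⁴ cells/well and infected with 10-20 TCID₅₀ HIV-1 IIIB per well. Compounds were added over a concentration range and cultures kept at 37 °C in CO₂. Viability was read by XTT at day 5 or 6, and activity was taken as reduction of viral cytopathic effect.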

[3] = molecular target: T1, Human immunodeficiency virus type 1 reverse transcriptase (Human immunodeficiency virus 1, UniProt Q72547); assay: Tested for the inhibition of wild type HIV-1 (IIIB) RT
[4] = molecular target: T1, Human immunodeficiency virus type 1 reverse transcriptase; assay: Tested for the inhibition of mutant type (Cys181) HIV-1 (IIIB) RT
MT4 [5] = assay: Inhibition of mutant type (Cys181) HIV-1 (IIIB) replication in MT-4 cells; assay type: functional; settings: Homo sapiens, read-out: ED50 (the source's name); procedure, shortened: as §1
[6] = molecular target: T1, Human immunodeficiency virus type 1 reverse transcriptase; assay: Tested for the inhibition of mutant type (Ile100) HIV-1 (IIIB) RT
MT4 [7] = assay: Inhibition of HIV-1(IIIB) variants (Ile100/Cys181) in HIV-1 MT-4 cells; assay type: functional; settings: Homo sapiens, read-out: ED50 (the source's name); procedure, shortened: as §1
MT4 [8] = assay: Inhibition of HIV-1(IIIB) variants (Ile100/Asn103) in HIV-1 MT-4 cells; assay type: functional; settings: Homo sapiens, read-out: ED50 (the source's name); procedure, shortened: as §1

Row | Compound | EC50 (MT4 [1]) [nM] | EC50 (MT4 [2]) [nM] | IC50 [3] [nM] | IC50 [4] [nM] | EC50 (MT4 [5]) [nM] | IC50 [6] [nM] | EC50 (MT4 [7]) [nM] | EC50 (MT4 [8]) [nM]
1 | Fc1cc(F)c(CCNC(=S)Nc2ccc(Cl)cn2)c(F)c1 | 2000 | 10 | 2 | 290 | 1500 | 810 |  | 
2 | S=C(NCCc1c[nH]c2ccccc12)Nc1ccc(Br)cn1 | 3000 | 110 | 30 | 320 | 300 | > 2500 |  | 
3 | S=C(NCCn1nc2ccccc2n1)Nc1ccc(Br)cn1 | 2000 | 14 | 3 | 100 | 1000 | 2000 |  | 
4 | COc1ccc2[nH]cc(CC/N=C(\S)Nc3ccc(Br)cn3)c2c1 | > 2000 | 500 | 320 | 2500 | 900 | > 2500 |  | 
5 | Fc1ccoc1CC/N=C(\S)Nc1ccc(Cl)cn1 | 100 | 7 | 4 | 140 | 80 | 230 | > 10000 | > 10000
6 | Cn1cccc1CCNC(=S)Nc1ccc(Cl)cn1 | > 2000 | 250 | 90 | 1400 | > 2000 | 2700 |  | 
7 | COc1ccc(F)c(CC/N=C(\S)Nc2ccc(Cl)cn2)c1C#N | 400 | 11 | 5 | 1100 | 100 | 1100 |  | 
8 | Cc1cc2nn(CCNC(=S)Nc3ccc(Br)cn3)nc2cc1C | > 2000 | 220 | 150 | 100 | > 2000 | > 2500 |  | 
9 | CCOc1ccc(F)c(CC/N=C(\S)Nc2nc(C(F)(F)F)cs2)c1Cl | > 2000 | 70 | 47 | 7000 | > 2000 | 7000 |  | 
10 | Cn1cccc1CC/N=C(\S)Nc1ccc(C#N)cn1 | > 2000 | 110 | 70 | 1100 | > 2000 | 3500 |  | 
11 | COc1ccc(F)c(CCNC(=S)Nc2ccc(Br)cn2)c1OC | 3000 | 12 | 7 | 85 | 200 | 430 |  | 
12 | CN(C)c1ccc(F)c(CCNC(=S)Nc2ccc(Cl)cn2)c1F | > 2000 | 40 | 8 | 190 | 700 | 1900 |  | 
13 | CCOc1ccc(F)c(CCNC(=S)Nc2ccc(Br)cn2)c1F | 100 | 6 | 4 | 20 | 6 | 170 | 1200 | > 10000
14 | COCc1ccc(F)c(CCNC(=S)Nc2ccc(Br)cn2)c1F | 2500 | 6 | 4 | 100 | 300 | 720 |  | 
15 | CCOc1ccc(F)c(CCNC(=S)Nc2ccc(Cl)cn2)c1Cl | 600 | 8 | 6 | 30 | 7 | 130 |  | 
16 | CCOc1ccc(F)c(CCNC(=S)Nc2ccc(I)cn2)c1Cl | 3000 | 15 | 8 | 130 | 200 | 420 |  | 
17 | CCOc1cccc(F)c1CCNC(=S)Nc1ccc(Br)cn1 | 90 | 13 |  | 25 | 7 | 50 | 1000 | 1600
18 | CCOc1ccc(OCC)c(CCNC(=S)Nc2ccc(Br)cn2)c1 | > 2000 | 18 | 18 | 707 | 800 | 1650 |  | 

Row | Compound | EC50 (MT4 [1]) [nM] | EC50 (MT4 [2]) [nM] | IC50 [3] [nM] | IC50 [4] [nM] | EC50 (MT4 [5]) [nM] | IC50 [6] [nM] | EC50 (MT4 [7]) [nM] | EC50 (MT4 [8]) [nM]
19 | CNC(=O)c1ccc(F)c(CC/N=C(\S)Nc2ccc(Br)cn2)c1F | > 2000 | 80 | 23 | > 2000 | 300 | > 2000 |  | 
20 | N#Cc1ccoc1CCNC(=S)Nc1ccc(Cl)cn1 | 700 | 20 | 60 | 2600 | 200 | 2600 |  | 
21 | O=C1c2c(Cl)ccc(Cl)c2C(=O)N1CCNC(=S)Nc1ccc(Cl)cn1 | > 2000 | 19 | 2 | 10 | > 2000 | 230 |  | 
22 | CCOc1c(Cl)cc(F)c(CCNC(=S)Nc2ccc(Br)cn2)c1Cl | 1000 | 13 | 21 | 660 | 20 | 240 |  | 
23 | COc1ccc(F)c(CCNC(=S)Nc2ccc(Br)cn2)c1F | 600 | 15 | 6 | 60 | 50 | 870 |  | 
24 | CC(=O)NCc1ccc(F)c(CCNC(=S)Nc2ccc(Br)cn2)c1F | > 2000 | 900 | 45 | > 2000 | > 2000 | > 2000 |  | 
25 | CCOc1ccc(F)c(CCNC(=S)Nc2ccc(C#N)cn2)c1Cl | 500 | 3 | 5 | 30 | 30 | 110 |  | 
26 | COc1ccc(F)c(CCNC(=S)Nc2ccc(C#N)cn2)c1C#N | 200 | 1 | 3 | 50 | 30 | 60 |  | 
27 | CCOc1ccc(Cl)c(CC/N=C(\S)Nc2ccc(Br)cn2)c1F | 900 | 18 | 2 | 9 | 50 | 90 | > 10000 | > 10000
28 | CCOc1ccc(F)c(CC/N=C(\S)Nc2ccc(Br)cn2)c1C#N | 40 | 4 | 2 | 210 | 5 | 140 | 3000 | > 10000
29 | CN(C)c1ccc(F)c(CCNC(=S)Nc2ccc(Br)cn2)c1F | > 2000 | 40 | 7 | 170 | 1000 | 1900 |  | 
30 | Fc1cccc(F)c1CCNC(=S)Nc1ccc(Br)cn1 | 600 | 13 |  | 30 | 150 | 50 |  | 
31 | CN(C)c1cc(F)c(CCNC(=S)Nc2ccc(Cl)cn2)c(F)c1 | 1500 | 18 | 20 | 130 | 900 | 270 |  | 
32 | CCc1cc(NCc2nc3c(Cl)ccc(Cl)c3o2)c(O)nc1C [L-697661] | 850 | 65 |  | 7700 | > 11000 | 850 |  | 
33 | Cc1ccnc2c1NC(=O)c1cccnc1N2C1CC1 [NEVIRAPINE] | 620 | 150 |  |  | 22000 |  | > 10000 | 8000
34 | CCOc1ccc(F)c(CCNC(=S)Nc2ccc(Br)cn2)c1Cl [THIOUREA, N-(5-BROMO-2-PYRIDINYL)-N'-(2-(2-CHLORO-3-ETHOXY-6-FLUOROPHENYL)ETHYL)-] | 400 | 7 | 12 | 50 | 30 | 190 |  | 
35 | S=C(NCCc1ccccn1)Nc1ccc(Br)cn1 [TROVIRDINE] |  | 20 |  |  |  |  |  | 
